Experimental data: ChEMBL document CHEMBL1944618, “Synthesis and antifungal activity of a new series of 2-(1H-imidazol-1-yl)-1-phenylethanol derivatives” (Eur J Med Chem, 2012)
≈ marks a conversion by molar mass, not a printed value.

Key:
Candida parapsilosis [1] = experiment: Antifungal activity against Candida parapsilosis DSM 11224 after 48 hrs by M27-A3 CLSI method; type: functional
Procedure, shortened: (§1)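 Broth microdilution in RPMI 1640, two-fold serial dilutions, final test range 0.125–64 µg mL-1 (fluconazole reference 0.0078–128 µg mL-1). Inoculum 1.0×10^3–1.5×10^3 cells mL-1 from yeasts grown 24 h at 35 °C on Sabouraud dextrose agar. Incubation 35 °C, read at 48 h. MIC = lowest concentration giving >50% turbidity decrease versus growth control. Run three times in triplicate. C. parapsilosis ATCC22019 served as QC.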

Candida = experiment: Antifungal activity against Candida sp. after 48 hrs by M27-A3 CLSI method; type: functional; procedure, shortened: as §1
Candida albicans [2] = experiment: Antifungal activity against Candida albicans ATCC 10231 after 48 hrs by M27-A3 CLSI method; type: functional; settings: ATCC 10231, 48 h; procedure, shortened: as §1
Nakaseomyces glabratus [3] = experiment: Antifungal activity against Candida glabrata PMC 0805 after 48 hrs by M27-A3 CLSI method; type: functional; settings: PMC 0805, 48 h; procedure, shortened: as §1
Candida parapsilosis [4] = experiment: Antifungal activity against Candida parapsilosis ATCC 22019 after 48 hrs by M27-A3 CLSI method; type: functional; settings: Lodderomyces parapsilosis, ATCC 22019, 48 h; procedure, shortened: as §1
Candida tropicalis [5] = experiment: Antifungal activity against Candida tropicalis PMC 0910 after 48 hrs by M27-A3 CLSI method; type: functional; settings: PMC 0910, 48 h; procedure, shortened: as §1
Candida albicans [6] = experiment: Antifungal activity against Candida albicans ATCC 3153 after 48 hrs by M27-A3 CLSI method; type: functional; settings: ATCC 3153, 48 h; procedure, shortened: as §1
Candida albicans [7] = experiment: Antifungal activity against Candida albicans after 48 hrs by M27-A3 CLSI method; type: functional; procedure, shortened: as §1
Candida tropicalis [8] = experiment: Antifungal activity against Candida tropicalis DSM 11953 after 48 hrs by M27-A3 CLSI method; type: functional; settings: DSM 11953, 48 h; procedure, shortened: as §1
Candida albicans [9] = experiment: Antifungal activity against Candida albicans ATCC 24433 after 48 hrs by M27-A3 CLSI method; type: functional; procedure, shortened: as §1
Candida albicans [10] = experiment: Antifungal activity against Candida albicans ATCC 76615 after 48 hrs by M27-A3 CLSI method; type: functional; settings: ATCC 76615, 48 h; procedure, shortened: as §1
Pichia kudriavzevii [11] = experiment: Antifungal activity against Candida krusei DSM 6128 after 48 hrs by M27-A3 CLSI method; type: functional; settings: DSM 6128, 48 h; procedure, shortened: as §1
Pichia kudriavzevii [12] = experiment: Antifungal activity against Candida krusei PMC 0613 after 48 hrs by M27-A3 CLSI method; type: functional; procedure, shortened: as §1
Nakaseomyces glabratus [13] = experiment: Antifungal activity against Candida glabrata after 48 hrs by M27-A3 CLSI method; type: functional; procedure, shortened: as §1
Pichia kudriavzevii [14] = experiment: Antifungal activity against Candida krusei after 48 hrs by M27-A3 CLSI method; type: functional; procedure, shortened: as §1
Candida parapsilosis [15] = experiment: Antifungal activity against Candida parapsilosis after 48 hrs by M27-A3 CLSI method; type: functional; settings: Lodderomyces parapsilosis; procedure, shortened: as §1
Candida tropicalis [16] = experiment: Antifungal activity against Candida tropicalis after 48 hrs by M27-A3 CLSI method; type: functional; procedure, shortened: as §1
Candida tropicalis [17] = experiment: Antifungal activity against Candida tropicalis DSM11953 after 48 hrs by M27-A3 CLSI method
[18] = Lodderomyces parapsilosis, DSM 11224, 48 h, read-out: MIC
[19] = Candida albicans, ATCC 24433, 48 h, read-out: MIC
[20] = Pichia kudriavzevii, PMC 0613, 48 h, read-out: MIC

Row | Structure (SMILES) | MIC (Candida parapsilosis [1]; [18]) | MIC (Candida) | MIC50 (Candida) | MIC90 (Candida) | MIC (Candida albicans [2]) | MIC (Nakaseomyces glabratus [3]) | MIC (Candida parapsilosis [4]) | MIC (Candida tropicalis [5]) | MIC (Candida albicans [6]) | MIC (Candida albicans [7]) | MIC50 (Candida albicans [7]) | MIC90 (Candida albicans [7]) | MIC (Candida tropicalis [8]) | MIC (Candida albicans [9]; [19]) | MIC (Candida albicans [10]) | MIC (Pichia kudriavzevii [11]) | MIC (Pichia kudriavzevii [12]; [20]) | other results
1 | CC(C)c1ccc(NC(=O)OC(Cn2ccnc2)c2ccccc2)cc1 (racemic) | > 64 µg/mL | 107 µg/mL (≈ 305 µM) | 128 µg/mL (≈ 366 µM) | 128 µg/mL (≈ 366 µM) | 64 µg/mL (≈ 183 µM) | > 64 µg/mL | 64 µg/mL (≈ 183 µM) | 64 µg/mL (≈ 183 µM) | ≥ 64 µg/mL | 77.7 µg/mL (≈ 222 µM) | 64 µg/mL (≈ 183 µM) | 128 µg/mL (≈ 366 µM) | > 64 µg/mL | 32 µg/mL (≈ 91.6 µM) | ≥ 64 µg/mL | > 64 µg/mL | 64 µg/mL (≈ 183 µM) | 
2 | O=C(OC(Cn1ccnc1)c1ccc(C(F)(F)F)cc1)c1cccc(C(F)(F)F)c1 (racemic) | > 64 µg/mL | 100 µg/mL (≈ 233 µM) | 128 µg/mL (≈ 299 µM) | 128 µg/mL (≈ 299 µM) | 64 µg/mL (≈ 149 µM) | > 64 µg/mL | 64 µg/mL (≈ 149 µM) | 32 µg/mL (≈ 74.7 µM) | ≥ 64 µg/mL | 91.4 µg/mL (≈ 213 µM) | 64 µg/mL (≈ 149 µM) | 128 µg/mL (≈ 299 µM) | > 64 µg/mL | ≥ 64 µg/mL | ≥ 64 µg/mL | > 64 µg/mL | 64 µg/mL (≈ 149 µM) | 
3 | OC(Cn1cncn1)(Cn1cncn1)c1ccc(F)cc1F [FLUCONAZOLE] | 1 µg/mL (≈ 3.27 µM) | 7.9 µg/mL (≈ 25.8 µM) | 2 µg/mL (≈ 6.53 µM) | 16 µg/mL (≈ 52.2 µM) | 2 µg/mL (≈ 6.53 µM) | 0.5 µg/mL (≈ 1.63 µM) | 2 µg/mL (≈ 6.53 µM) | 2.5 µg/mL (≈ 8.16 µM) | 16 µg/mL (≈ 52.2 µM) | 4.9 µg/mL (≈ 16 µM) | 1 µg/mL (≈ 3.27 µM) | 16 µg/mL (≈ 52.2 µM) | 1 µg/mL (≈ 3.27 µM) | 1 µg/mL (≈ 3.27 µM) | 0.25 µg/mL (≈ 0.816 µM) | 16 µg/mL (≈ 52.2 µM) | 12 µg/mL (≈ 39.2 µM) | MIC (Nakaseomyces glabratus [13]): 0.87 µg/mL (≈ 2.84 µM); MIC (Pichia kudriavzevii [14]): 26 µg/mL (≈ 84.9 µM); MIC (Candida parapsilosis [15]): 1.6 µg/mL (≈ 5.22 µM); MIC (Candida tropicalis [16]): 3.25 µg/mL (≈ 10.6 µM)
4 | CC(C)c1ccc(NC(=O)OC(Cn2ccnc2)c2ccc(Cl)cc2)cc1 (racemic) | > 64 µg/mL | 115 µg/mL (≈ 299 µM) | 128 µg/mL (≈ 333 µM) | 128 µg/mL (≈ 333 µM) | 4 µg/mL (≈ 10.4 µM) | > 64 µg/mL | > 64 µg/mL | > 64 µg/mL | 16 µg/mL (≈ 41.7 µM) | 60 µg/mL (≈ 156 µM) | 64 µg/mL (≈ 167 µM) | 128 µg/mL (≈ 333 µM) | > 64 µg/mL | 16 µg/mL (≈ 41.7 µM) | > 64 µg/mL | > 64 µg/mL | > 64 µg/mL | 
5 | OC(Cn1ccnc1)c1ccc(Cl)cc1 (racemic) | 64 µg/mL (≈ 287 µM) | 108 µg/mL (≈ 485 µM) | 128 µg/mL (≈ 575 µM) | 128 µg/mL (≈ 575 µM) | > 64 µg/mL | > 64 µg/mL | > 64 µg/mL | > 64 µg/mL | > 32 µg/mL | 112 µg/mL (≈ 503 µM) | 128 µg/mL (≈ 575 µM) | 128 µg/mL (≈ 575 µM) | > 64 µg/mL | > 64 µg/mL | > 64 µg/mL | > 64 µg/mL | 16 µg/mL (≈ 71.9 µM) | 
6 | O=C(COc1ccccc1)OC(Cn1ccnc1)c1ccc(Cl)cc1 (racemic) | 8 µg/mL (≈ 22.4 µM) | 51.3 µg/mL (≈ 144 µM) | 16 µg/mL (≈ 44.8 µM) | 128 µg/mL (≈ 359 µM) | 4 µg/mL (≈ 11.2 µM) | 16 µg/mL (≈ 44.8 µM) | 32 µg/mL (≈ 89.7 µM) | 4 µg/mL (≈ 11.2 µM) | 16 µg/mL (≈ 44.8 µM) | 67.7 µg/mL (≈ 190 µM) | 64 µg/mL (≈ 179 µM) | 128 µg/mL (≈ 359 µM) | > 64 µg/mL | 2 µg/mL (≈ 5.61 µM) | > 64 µg/mL | > 64 µg/mL | 16 µg/mL (≈ 44.8 µM) | 
7 | O=C(OC(Cn1ccnc1)c1ccccc1)c1ccc(C(F)(F)F)cc1 (racemic) | 32 µg/mL (≈ 88.8 µM) | 55.5 µg/mL (≈ 154 µM) | 32 µg/mL (≈ 88.8 µM) | 128 µg/mL (≈ 355 µM) | 8 µg/mL (≈ 22.2 µM) | 8 µg/mL (≈ 22.2 µM) | 64 µg/mL (≈ 178 µM) | 4 µg/mL (≈ 11.1 µM) | 8 µg/mL (≈ 22.2 µM) | 33.1 µg/mL (≈ 91.9 µM) | 8 µg/mL (≈ 22.2 µM) | 64 µg/mL (≈ 178 µM) | 16 µg/mL (≈ 44.4 µM) | 8 µg/mL (≈ 22.2 µM) | ≥ 64 µg/mL | > 64 µg/mL | 64 µg/mL (≈ 178 µM) | 
8 | OC(Cn1ccnc1)c1ccc(F)cc1 (racemic) | > 64 µg/mL | 104 µg/mL (≈ 504 µM) | 128 µg/mL (≈ 621 µM) | 128 µg/mL (≈ 621 µM) | > 64 µg/mL | 16 µg/mL (≈ 77.6 µM) | > 64 µg/mL | 16 µg/mL (≈ 77.6 µM) | 32 µg/mL (≈ 155 µM) | 101 µg/mL (≈ 491 µM) | 128 µg/mL (≈ 621 µM) | 128 µg/mL (≈ 621 µM) | > 64 µg/mL | > 64 µg/mL | > 64 µg/mL | > 64 µg/mL | 64 µg/mL (≈ 310 µM) | 
9 | O=C(OC(Cn1ccnc1)c1ccccc1)c1ccc(-c2ccccc2)cc1 (single isomer, unassigned; (+)) |  |  |  |  |  |  |  |  |  |  |  |  |  |  |  |  |  | MIC (Candida parapsilosis [1]): 26.67 µg/mL (≈ 72.4 µM); MIC (Candida tropicalis [17]): 26.67 µg/mL (≈ 72.4 µM); MIC (Candida albicans [9]): 33.7 µg/mL (≈ 91.5 µM); MIC (Pichia kudriavzevii [12]): 21.33 µg/mL (≈ 57.9 µM)
